Reference: PubChem BioAssay AID504495 (The Scripps Research Institute Molecular Screening Center, 2011)

Target: Platelet-activating factor acetylhydrolase 2, cytoplasmic (Mus musculus) (UniProt Q8VDG7)
Assay: PAFAH2 inhibition in cultured cells, late-stage follow-up, cell-based, gel-based competitive ABPP, fluorescence, powder samples (AID 504495)
Conditions: BW5147 murine T cells, in situ gel ABPP, FP-Rh, 4 h; at 0.03 µM; active compounds read high
How it was run: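 Test system: murine BW5147 T cells / Compound dosing: one dose, 30 nM / Times: cells 4 h 37 °C, probe 30 min 25 °C / Measured by: in-gel fluorescence scan after SDS-PAGE, PAFAH2 band optical density / Measure: % inhibition versus DMSO-treated cells / Benchmarks: DMSO-treated cells, blank gel background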

Sequence of Platelet-activating factor acetylhydrolase 2, cytoplasmic (Mus musculus) (Q8VDG7 whole entry, looked up): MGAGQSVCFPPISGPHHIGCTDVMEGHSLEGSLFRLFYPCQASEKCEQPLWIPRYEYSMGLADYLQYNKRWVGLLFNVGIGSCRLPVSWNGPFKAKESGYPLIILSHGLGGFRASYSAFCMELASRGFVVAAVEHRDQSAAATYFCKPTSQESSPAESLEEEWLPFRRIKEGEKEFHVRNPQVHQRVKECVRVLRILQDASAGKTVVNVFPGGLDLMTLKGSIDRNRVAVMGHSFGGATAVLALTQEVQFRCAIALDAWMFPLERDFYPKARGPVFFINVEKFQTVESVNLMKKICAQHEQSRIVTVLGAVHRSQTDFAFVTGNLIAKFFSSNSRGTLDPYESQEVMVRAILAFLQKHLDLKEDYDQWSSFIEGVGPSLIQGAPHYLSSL

In the case of O=C(N1CCCC1)n1ncc(-c2ccc(-c3ccccc3)cc2)n1, the inhibition is reported as 100%.
